Most compounds without a hit are left out; they make up all but 2.3% or so of the library.
PLC-beta3 inh = blocks human PLC-beta3 enzyme activity | Q01970 | 370,000 compounds, 0.18% hits | inhibition, % at 12.2 µM | Purified PLC-beta3, fluorogenic substrate, fluorescence; in the data active means inhibition above about 11%;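 further: 0% = median of compound wells on plate and 100% = full blocker control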
PLCg1 inh = PLC-gamma1 (human) inhibition, primary screen; purified PLC-gamma1, fluorogenic substrate, fluorescence; P19174; 370,000 compounds, 0.84% hits; inhibition, % at 12.2 µM; in the data active means inhibition above about 9.5%
ADAM10 inh = inhibits human ADAM10 | recombinant ADAM10, EDANS/DABCYL FRET peptide cleavage, 3 h | 370,000 compounds, 0.62% hits | O14672 | AID 720582 | inhibition, % at 7 µM;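 active means inhibition above a per-campaign cutoff equal to the mean of compounds falling between control-based bounds plus 3 SD, cut at about 20% in these data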;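 further: 0% = DMSO wells while the 100% control is not disclosed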
ADAM17 inh = inhibits human ADAM17. recombinant ADAM17, EDANS/DABCYL FRET peptide cleavage. inhibition, % at 6.95 µM. 370,000 compounds, 0.83% hits. P78536;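 active means inhibition above the mean of compounds lying between control limits plus 3 SD, set per campaign, cut at about 8.5% in these data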;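 further: 0% = DMSO-only wells as the low control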
Tb MetRS inh = blocks T. brucei methionyl-tRNA synthetase activity; inhibition, % at 11.9 µM; 360,000 compounds, 0.4% hits; purified T. brucei MetRS, ATP depletion, Kinase-Glo luminescence; AID 624268;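 active means inhibition above a per-plate cutoff of the control wells' mean inhibition plus 3 SD, cut at about 5.5% in these data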;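 further: 0% = DMSO wells median and 100% = median of wells with control inhibitor compound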
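System: purified T. brucei MetRS enzyme / Detection: Kinase-Glo luciferase luminescence reporting remaining unconsumed ATP / Medium: HEPES buffer with MgCl2, KCl, DTT, spermine, BSA, pyrophosphatase / Replication: singlicate, one well per compound / Evaluation: percent inhibition relative to median high and low control wells / Schedule: 2 h aminoacylation at 25 °C after 15 min preincubation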
ADAM10 ctr = counter-screen for ADAM17 exosite inhibitors: inhibitors of human ADAM10; recombinant ADAM10, EDANS/DABCYL FRET peptide cleavage, 3 h; AID 743256; shares compounds with ADAM17 inh; 2,900 compounds, 47% hits; inhibition, % at 6.95 µM;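 active means mean inhibition over the triplicate runs exceeds the activity threshold set in the earlier primary screen, cut at about 20% in these data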;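 further: 0% = DMSO wells and 100% = marimastat wells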
ADAM17 confirm = human ADAM17 inhibition, confirmation. shares compounds with ADAM17 inh. recombinant ADAM17, EDANS/DABCYL QFRET peptide cleavage. inhibition, % at 6.95 µM. AID 743257. 2,900 compounds, 65% hits;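 active means mean inhibition across replicates above the hit cutoff set in the primary screen, cut at about 8.5% in these data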;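 further: 0% = DMSO wells and 100% = marimastat wells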
* hit, by the source's call; . = no result shown; ! = a repeat was not active.

SMILES | PLC-beta3 inh | PLCg1 inh | ADAM10 inh | ADAM17 inh | Tb MetRS inh | ADAM10 ctr | ADAM17 confirm
Cc1ccc(N=Cc2nc(-c3ccc(C)cc3)oc2O)cc1 | -3 | -2 | 3 | 1 | -1 | . | .
N#C/C(=C/c1cccc(O)c1)C(=O)NCc1ccc(Cl)cc1 | 4 | 5 | 6 | 4 | 0 | . | .
O=C(Cc1cccc(NC(=O)C2CCN(C(=O)CCc3ccccc3)CC2)c1)Nc1cccc(C(=O)N2CCCCC2)c1 | -1 | -3 | -1 | -2 | -3 | . | .
O=C(Nc1cccc(Cl)c1)c1ccc(F)c(S(=O)(=O)NCc2ccc3c(c2)OCO3)c1 | -7 | 2 | 18 | 8.7* | 1 | 24* | 13*
O=C(NC(Cc1c[nH]c2ccccc12)C(=O)OCC(=O)c1cccc2ccccc12)c1cccs1 (stereo unspecified) | -14 | -8 | 10 | 9.5* | 1 | 9 | 8.9*
Cc1cc(SCC(=O)c2ccc(O)c(O)c2)n2nc(C)c(-c3ccccc3)c2n1 | -59 | -6 | 18 | 9.9* | -1 | 14 | 14*
O=C(Nc1ccc(N2CCOCC2)cc1)c1csc([C@@H]2C[C@H](O)[C@@H](CO)O2)n1 | 7 | 2 | -3 | 1 | 0 | . | .
CCOC(=O)C1CCN(C(=O)c2ccc(S(=O)(=O)Nc3ccccc3OC)cc2)CC1 | -4 | 1 | -4 | 1 | 0 | . | .
O=C(Nc1ccc(Oc2ccc(NC(=O)c3ccco3)c(NC(=O)c3ccco3)c2)cc1)c1ccco1 | 0 | 1 | 7 | 3 | 0 | . | .
CCN1C(=O)[C@H]2[C@@H](c3ccc(-c4ccc(C(C)=O)cc4)cc3)N3CCC[C@@]3(C(=O)OC)[C@H]2C1=O | -3 | -2 | 16 | 9.7* | 0 | -9 | 0
Cc1cc(C(=O)Cn2c(CO)nc3ccccc32)c(C)n1C | -7 | -1 | -4 | -3 | 0 | . | .
CCOC(=O)/C=C1\CN(Cc2ccc(OC)cc2)S(=O)(=O)c2ccccc21 | 6 | 5 | 17 | 9.7* | 0 | 15 | 15*
Cc1ccc(NC(=O)COc2ccc(Br)cc2CO)cc1 | 1 | 3 | 9 | 9.3* | 4 | -6 | 0
COc1cccc(CNc2ccc([N+](=O)[O-])cc2C)c1 | -1 | 6 | 17 | 12* | 0 | 15 | 12*
CC(=O)Nc1ccc(-c2ccnc3c2CC(C)(C(=O)NCc2ccco2)O3)cc1 (stereo unspecified) | 1 | 0 | -14 | -7 | 0 | . | .
OC(c1ccccc1)(c1ccccc1)C1CCN(CCCOc2cccc(C(F)(F)F)c2)CC1 | 2 | 2 | 13 | 9.9* | . | 27* | 19*
CN(C)CCNC(=O)C(=O)Nc1cc2c3c(c1)CCN3C(=O)CC2 | -3 | 3 | -7 | 5 | 0 | . | .
C[C@@H]1CCCCO[C@@H](CN(C)Cc2ccc(Cl)c(Cl)c2)[C@@H](C)CN([C@H](C)CO)C(=O)c2cc(NC(=O)CCC(F)(F)F)ccc2O1 | 0 | 2 | 1 | 9.2* | -1 | 43* | 22*
CC(C)(C)N/C=C(\C#N)S(=O)(=O)c1ccc(Br)cc1 | -6 | -1 | -2 | -3 | -1 | . | .
O=C(Nc1ccc(Br)cc1)c1ccc(F)c(S(=O)(=O)NCc2cccs2)c1 | 5 | 3 | 20* | 9.3* | 2 | 25* | 16*
CC(C)(C)NC(=O)COC(=O)CNC(=O)c1cc(Cl)cc([N+](=O)[O-])c1 | 5 | 0 | -4 | 0 | 0 | . | .
COC(=O)[C@]12C[C@H](CC(=O)N3CCN(C(=O)C4CC4)CC3)C(=O)N(Cc3ccccc3)C1=C[C@H](COCc1ccccc1)O[C@@H]2C | 1 | 3 | 5 | 0 | . | . | .
O=C(COC(=O)c1ccc(Br)o1)Nc1cccc(S(=O)(=O)N2CCCCCC2)c1 | 1 | 1 | 12 | 9.8* | 0 | 26* | 15*
Cc1ccc(S(=O)(=O)N2C[C@H]3[C@H]4C(=O)N(Cc5ccccc5)C(=O)[C@H]4CC(=O)[C@H]3[C@@H]2c2ccccc2)cc1 | -25 | -16 | -12 | 0 | -1 | . | .
COc1ccc(CN(C)C(=O)c2ccc(OCC(=O)Nc3cccc(C(F)(F)F)c3)c(OC)c2)c(OC)c1 | 3 | 3 | 10 | 5 | 0 | . | .
SMILES | PLC-beta3 inh | PLCg1 inh | ADAM10 inh | ADAM17 inh | Tb MetRS inh | ADAM10 ctr | ADAM17 confirm
CC(C)C[C@H](NC(=O)c1nc[nH]c1C(=O)NC(c1ccccc1)c1ccccc1)C(=O)OC(C)(C)C | 6 | 4 | 7 | 2 | 0 | . | .
C=CCc1c(C)nc(-c2ccccc2)nc1Nc1ccccc1O | -1 | 2 | 15 | 10* | -1 | 29* | 17*
CC1(C)CC(=O)c2sc(NS(=O)(=O)c3ccc([N+](=O)[O-])cc3)nc2C1 | 4 | 9 | 8 | 16* | 0 | 22* | 8
CCOC(=O)C1=C(C)NC(C)=C(C(=O)OC)C1c1cccc([N+](=O)[O-])c1 (stereo unspecified) | 5 | 4 | 8 | 3 | -1 | . | .
O=C(COC(=O)/C=C/c1ccc(OC(F)F)cc1)Nc1ccc(S(=O)(=O)N2CCCC2)cc1 | 1 | -1 | 18 | 9.8* | 0 | 18 | 13*
O=C(c1cc(F)c(F)c(F)c1F)N1CCN(C(=O)C2CCCO2)CC1 (stereo unspecified) | 9 | 9 | -4 | 8.7* | 0 | -8 | 0
COc1ccc2c(c1)C(=O)N1[C@H]3c4cc(C)ccc4OC[C@@H]3[C@H](c3ccccc3)[C@]1(C)C(=O)N2 | -18 | -10 | 14 | 8.9* | 0 | 6 | 9.6*
O=C(Nc1ccc(Cl)cc1)c1ccc(-n2cccn2)c([N+](=O)[O-])c1 | 1 | -2 | 2 | -5 | 2 | . | .
c1ccc(-c2cccc(CNc3nc(-c4ccccn4)nnc3-c3ccccc3)c2)cc1 | 3 | 3 | 14 | 9.0* | . | 9 | 6
COC(=O)[C@H](C)N(CCc1cn(Cc2ccccc2)nn1)S(=O)(=O)c1ccccc1Br | 2 | 3 | -13 | -3 | . | . | .
CN(C)c1ccc(NC(=O)c2ccc(COc3cccc(Cl)c3)o2)cc1 | -11 | -8 | 17 | 10* | -1 | 18 | 12*
CCN(C(=O)COC(=O)/C=C/c1ccco1)C1CCCCC1 | -5 | 2 | -12 | -4 | 0 | . | .
COc1ccc(-c2nc(NC(=O)C3CC(=O)N(Cc4ccco4)C3)sc2C)cc1 (stereo unspecified) | -44 | -27 | -4 | 9.1* | 0 | 10 | 7
